In assay [1] the test system is DU-145. The assay can be described thus: Induction of apoptosis in human DU145 cells assessed as late apoptotic cells at 8 uM after 24 hrs by Annexin V/propidium iodide staining based flow cytometry (reference value: 0.17%). The assay is classed as functional.
The target of assay [2] is T1, Alpha-1B adrenergic receptor (Homo sapiens, UniProt P35368).
T1 sequence (P35368 whole entry): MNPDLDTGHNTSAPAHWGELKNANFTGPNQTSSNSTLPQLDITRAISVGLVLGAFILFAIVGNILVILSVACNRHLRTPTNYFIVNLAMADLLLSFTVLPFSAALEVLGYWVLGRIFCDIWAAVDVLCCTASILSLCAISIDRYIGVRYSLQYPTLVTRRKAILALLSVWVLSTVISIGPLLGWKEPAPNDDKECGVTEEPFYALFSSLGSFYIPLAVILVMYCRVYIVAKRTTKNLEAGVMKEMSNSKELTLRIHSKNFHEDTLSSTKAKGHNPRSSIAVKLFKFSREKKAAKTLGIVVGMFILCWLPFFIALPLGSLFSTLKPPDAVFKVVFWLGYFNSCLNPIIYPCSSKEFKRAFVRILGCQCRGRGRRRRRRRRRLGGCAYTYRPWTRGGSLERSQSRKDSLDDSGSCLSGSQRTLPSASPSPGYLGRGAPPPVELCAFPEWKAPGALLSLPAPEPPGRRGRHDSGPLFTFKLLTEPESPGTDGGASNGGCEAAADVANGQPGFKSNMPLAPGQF
As to the kind of experiment: Antagonist activity at alpha 1B adrenergic receptor (unknown origin) by luciferase reporter gene assay. The assay is classed as functional. Summed up:
(§1)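 Dual-luciferase reporter assay measuring antagonism at α1A, α1B and α1D adrenoceptor subtypes. IC50 values are means of three experiments.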

Assay [3] has as its system DU-145. The assay can be described thus: Cell cycle arrest in human DU145 cells assessed as accumulation at S phase at 8 uM after 24 hrs by propidium iodide staining based flow cytometry (reference value: 20.64%). Format: functional.
A further assay deals with PC-3. As to the kind of experiment: Cytotoxicity against human PC3 cells assessed as growth inhibition after 24 hrs by CCK8 assay. The assay is classed as functional, cell-based. The settings on record: PC-3, 24 h. Summed up:
(§2)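 Cells (PC-3, LNCaP, DU145, normal prostate […] WPMY-1) exposed 24 h to escalating concentrations; viability by CCK-8 read-out as percent of control; IC50 derived.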

The target in assay [4] is T2, Alpha-1D adrenergic receptor (Homo sapiens, UniProt P25100).
T2 sequence (P25100 whole entry): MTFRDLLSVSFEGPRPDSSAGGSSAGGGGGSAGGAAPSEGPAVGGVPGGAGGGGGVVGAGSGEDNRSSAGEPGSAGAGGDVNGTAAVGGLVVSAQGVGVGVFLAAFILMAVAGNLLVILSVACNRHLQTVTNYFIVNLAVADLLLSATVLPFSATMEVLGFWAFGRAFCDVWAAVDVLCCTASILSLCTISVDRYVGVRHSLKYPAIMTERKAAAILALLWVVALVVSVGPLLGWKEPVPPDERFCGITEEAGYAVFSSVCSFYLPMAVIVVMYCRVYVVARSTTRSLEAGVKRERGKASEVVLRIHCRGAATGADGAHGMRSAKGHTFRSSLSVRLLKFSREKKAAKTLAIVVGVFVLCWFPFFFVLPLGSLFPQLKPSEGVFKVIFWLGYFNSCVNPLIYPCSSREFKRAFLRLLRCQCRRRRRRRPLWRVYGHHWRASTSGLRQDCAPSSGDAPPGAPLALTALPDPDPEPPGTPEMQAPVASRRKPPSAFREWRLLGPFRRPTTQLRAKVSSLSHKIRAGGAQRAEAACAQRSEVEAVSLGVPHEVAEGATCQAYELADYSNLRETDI
The assay can be described thus: Antagonist activity at alpha 1D adrenergic receptor (unknown origin) by luciferase reporter gene assay. Format: functional. Summed up:
as §1

In assay [5] the test system is DU-145. As to the kind of experiment: Cell cycle arrest in human DU145 cells assessed as accumulation at G0/G1 phase at 8 uM after 24 hrs by propidium iodide staining based flow cytometry (reference value: 55.49%). The assay is classed as functional.
The subject of assay [6] is DU-145. As to the kind of experiment: Cell cycle arrest in human DU145 cells assessed as accumulation at G2/M phase at 8 uM after 24 hrs by propidium iodide staining based flow cytometry (reference value: 24.42%). The assay is classed as functional.
The target of assay [7] is T3, Alpha-1A adrenergic receptor (Homo sapiens, UniProt P35348).
T3 sequence (P35348 whole entry): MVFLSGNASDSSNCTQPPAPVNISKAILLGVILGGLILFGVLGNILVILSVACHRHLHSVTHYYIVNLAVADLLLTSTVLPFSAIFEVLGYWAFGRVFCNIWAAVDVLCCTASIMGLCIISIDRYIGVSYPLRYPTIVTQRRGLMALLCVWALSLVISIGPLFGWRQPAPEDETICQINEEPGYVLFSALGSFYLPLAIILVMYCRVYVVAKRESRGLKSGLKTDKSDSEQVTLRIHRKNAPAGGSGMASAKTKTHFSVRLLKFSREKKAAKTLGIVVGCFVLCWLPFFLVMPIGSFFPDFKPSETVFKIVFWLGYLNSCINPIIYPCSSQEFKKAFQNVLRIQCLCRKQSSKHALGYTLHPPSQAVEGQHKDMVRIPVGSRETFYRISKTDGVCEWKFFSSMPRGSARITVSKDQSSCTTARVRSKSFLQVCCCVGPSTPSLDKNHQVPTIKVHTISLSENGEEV
The assay can be described thus: Antagonist activity at alpha 1A adrenergic receptor (unknown origin) by luciferase reporter gene assay. Format: functional. Summed up:
as §1

Assay [8] has as its system DU-145. The assay can be described thus: Potency index, ratio of naftopidil IC50 to compound IC50 for human DU145 cells. Format: functional.
Assay [9] has as its system DU-145. The assay can be described thus: Induction of apoptosis in human DU145 cells assessed as necrotic cells at 8 uM after 24 hrs by Annexin V/propidium iodide staining based flow cytometry (reference value: 0.33%). Format: functional.
The next assay concerns LNCaP. The assay can be described thus: Cytotoxicity against human LNCAP cells assessed as growth inhibition after 24 hrs by CCK8 assay. The assay is classed as functional, cell-based. Summed up:
as §2

The test system of assay [10] is DU-145. As to the kind of experiment: Induction of apoptosis in human DU145 cells assessed as live cells at 8 uM after 24 hrs by Annexin V/propidium iodide staining based flow cytometry (reference value: 99.38%). Format: functional.
A short description of assay [11]: Cytotoxicity against human WPMY-1 cells assessed as growth inhibition after 24 hrs by CCK8 assay. Format: cell-based. The settings on record: WPMY-1, 24 h. Summed up: as §2
The test system of assay [12] is DU-145. As to the kind of experiment: Induction of apoptosis in human DU145 cells assessed as early apoptotic cells at 8 uM after 24 hrs by Annexin V/propidium iodide staining based flow cytometry (reference value: […]). The assay is classed as functional.
The test system of assay [13] is DU-145. As to the kind of experiment: Cytotoxicity against human DU145 cells assessed as growth inhibition after 24 hrs by CCK8 assay. The assay is classed as functional, cell-based. The note with it: DU-145, 24 h. Summed up: as §2
Assay [14] relates to DU-145. As to the kind of experiment: Cell cycle arrest in human DU145 cells assessed as accumulation at G2/M phase at 6 uM after 24 hrs by propidium iodide staining based flow cytometry (reference value: 24.42%). The assay is classed as functional.
The test system of assay [15] is DU-145. The assay can be described thus: Induction of apoptosis in human DU145 cells assessed as necrotic cells at 6 uM after 24 hrs by Annexin V/propidium iodide staining based flow cytometry (reference value: 0.33%). The assay is classed as functional.
For assay [16], the system named is DU-145. The assay can be described thus: Induction of apoptosis in human DU145 cells assessed as late apoptotic cells at 6 uM after 24 hrs by Annexin V/propidium iodide staining based flow cytometry (reference value: 0.17%). The assay is classed as functional.
The test system of assay [17] is DU-145. The assay can be described thus: Induction of apoptosis in human DU145 cells assessed as live cells at 6 uM after 24 hrs by Annexin V/propidium iodide staining based flow cytometry (reference value: 99.38%). Format: functional.
The subject of assay [18] is DU-145. As to the kind of experiment: Cell cycle arrest in human DU145 cells assessed as accumulation at S phase at 6 uM after 24 hrs by propidium iodide staining based flow cytometry (reference value: 20.64%). The assay is classed as functional.
Assay [19] has as its system DU-145. As to the kind of experiment: Induction of apoptosis in human DU145 cells assessed as early apoptotic cells at 6 uM after 24 hrs by Annexin V/propidium iodide staining based flow cytometry (reference value: […]). The assay is classed as functional.
Assay [20] deals with DU-145. The assay can be described thus: Cell cycle arrest in human DU145 cells assessed as accumulation at G0/G1 phase at 6 uM after 24 hrs by propidium iodide staining based flow cytometry (reference value: 55.49%). Format: functional.

This is an account of results in ChEMBL document CHEMBL4219197, “Synthesis, biological evaluation and SAR of naftopidil-based arylpiperazine derivatives” (Bioorg Med Chem Lett, 2018).

Consider `COc1ccc(N2CCN(CCc3ccc(COc4ccc5c(c4)CCCC5)cc3)CC2)cc1.Cl.Cl`, for which the Activity with DU-145 [1] is on record as 0.12%; with DU-145 [3] it was 21.14%; in the assay with DU-145 [5], 56.91%; with DU-145 [6], 23.04%; in the assay on DU-145 [9], 0.34%; with DU-145 [10], 99.4%. Moreover, the Activity in the assay on DU-145 [12] is listed as 0.11%. The IC50 in assay [2] is 972 nM; in the assay on PC-3, 76500 nM; in assay [4], 736 nM; in assay [7], 57.6 nM; in the assay with LNCaP, 46200 nM; in [11] it was above 50000 nM. Also, in the assay on DU-145 [13], the IC50 came out at 930 nM. Moreover, the “Ratio IC50” value with DU-145 [8] is 37.

Consider `Cl.Cl.Fc1ccc(N2CCN(CCc3ccc(COc4ccc5c(c4)CCCC5)cc3)CC2)cc1`, for which the IC50 in assay [2] is 1120 nM; in the assay on PC-3, 57300 nM; in assay [4], 103 nM; in [7], 1070 nM; in the assay on LNCaP, 48200 nM; in assay [11], above 50000 nM. The 50% inhibitory concentration (IC50) with DU-145 [13] stood at 900 nM. Besides, the Activity in the assay with DU-145 [14] is 12.72%; in the assay on DU-145 [15], 0.28%; in the assay with DU-145 [16], 0.1%; with DU-145 [17], 99.5%; in the assay on DU-145 [18] it was 20.42%; with DU-145 [19] it was 0.05%. In addition, the Activity in the assay with DU-145 [20] came to 70.5%. Further, the “Ratio IC50” value in the assay with DU-145 [8] is reported as 38.
